Compound activity (PubChem)
The entries come from a sample that favours hits as a whole.
CHOP UPR activ: activators of apoptotic arm of unfolded protein response (CHOP) | CHO-CHOP luciferase reporter, UPR activation, luminescence; percent of tunicamycin response over DMSO baseline | activation, % at 10 µM | hit rate 0.34% among 330,000;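 active = at 10 µM dose, activation of 40% or more, normalized to positive control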
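System: CHO-CHOP luciferase reporter cell line | Buffer or medium: F12 medium containing 10% fetal bovine serum | Doses: One dose, 10 µM in 0.5% DMSO | Times: 6 h compound exposure at 37 °C after overnight seeding | Signal: Luciferase luminescence | Read-out: % activation vs tunicamycin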
T cruzi inh: blocks replication of Trypanosoma cruzi; T. cruzi beta-gal in NIH3T3, luminescence, 90 h; inhibition, % (concentration not given with the values); hit rate 1.4% among 300,000; AID 1885;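 active = mean inhibition across valid replicates above about 55%, limit read from the data; inconclusive = mean below that limit but half or more replicates reach it; inactive = mean below it, under half of replicates reach it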;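 also: signal also drops with host cell toxicity which is not excluded here; higher percent means less beta-gal luminescence so fewer parasites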
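Test system: β-gal T. cruzi (Tulahuen C4) inside NIH/3T3 cells / Quantity: 5,000 cells/well / Measured by: luminescence from GalScreen with 0.05% NP40, read after 60 min / Medium: DMEM plus 2% FBS / Measure: parasite load inhibition, % / Reagent: Tulahuen C4 trypomastigotes, 5000/well / Schedule: co-culture of at least 90 h after 3 h attachment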
CHOP inhibitor: inhibitors of CHOP induction in ER stress response | CHO-K1 CHOP-promoter luciferase, tunicamycin-induced, 15-18 h | inhibition, % at 10 µM | hit rate 3.8% among 220,000;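 active = compounds that reduced the stress-induced luciferase reporter signal by more than about 70% of percent inhibition, limit read from the data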
UPR XBP1 act: adaptive UPR (XBP1) activation; AID 463104; hit rate 0.33% among 330,000; CHO-XBP1 luciferase reporter, IRE1-XBP1 UPR activation, luminescence; percent of tunicamycin response, DMSO as zero; activation, % at 20 µM;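 active = versus positive control, 20 µM dose yields 30% or more activation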
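Material: IRE1-XBP1 luciferase reporter CHO line / Quantity: one thousand reporter cells per well / Buffer or medium: F12 with 10% serum / Compound: 20 µM single concentration, DMSO 1% / Times: 6 h treatment, 37 °C / Detection: Steady-Glo luciferase glow luminescence, 10 min after reagent addition / Benchmarks: tunicamycin high, DMSO low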
Dynein transport: dynein cargo transport inhibition; 3617.4 mouse cells, GR-EGFP nuclear translocation imaging; test concentration mostly 20 µM; stimulated with dexamethasone, 1 µM; active compounds read low; z-score, hits read low; hit rate 0.47% among 220,000; AID 1381;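 active = plate z-score of nuclear minus cytoplasmic receptor signal below a set negative limit, without overly bright fluorescence or cell loss, cut at about -3.5 in these data, passing the limit was not always enough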;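 also: z-score of nuclear minus cytoplasmic ring GR-EGFP intensity difference per well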
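Buffer or medium: tet-free, stripped-serum medium; reagent: dexamethasone at 1.0 µM final, 30 min; incubation: 48 h induction, 1 h compound, 30 min dex at 37 °C; measured by: formaldehyde fixation, Hoechst nuclear stain, 10x automated fluorescence imaging; read-out: nuclear-to-cytoplasmic GR-EGFP distribution per well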
L major viab: inhibitors of Leishmania major promastigote growth. Leishmania major promastigotes, resazurin fluorescence viability. inhibition, % at 10 µM. hit rate 9% among 200,000; in the data active = inhibition above about 50%;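 also: promastigotes grown with compound for 44 hours at 28 °C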
A number is an active result; . = inactive; ? = inconclusive; / = not tested or not shown.

SMILES | CHOP UPR activ | T cruzi inh | CHOP inhibitor | UPR XBP1 act | Dynein transport | L major viab
O=C(Oc1cccc(/C=N/Nc2nc(Nc3ccccc3)nc(N3CCOCC3)n2)c1)c1ccco1 | . | . | . | . | . | 65
CC1(C)C(=O)N(c2ccccc2Cl)C(=O)c2ccccc21 | . | . | / | . | / | /
O=C(c1ccccc1)N1CCN(c2ncnc3c2cnn3-c2ccccc2)CC1 | . | . | . | . | . | .
Clc1ccc(Cc2ccccn2)cc1 | . | / | / | . | / | /
CC1(C)CC(=O)C=C(c2cccc(Br)c2)C1 | . | / | / | . | / | /
O=C(NCC1CCCN1S(=O)(=O)c1cccs1)c1c(F)cccc1F (stereo unspecified) | . | . | / | . | / | /
CCOC(CCNC(=O)CCC(=O)Nc1ccc2nc(N3CCN(C)CC3)cc(C)c2c1)OCC | . | . | / | . | / | /
N#Cc1c(N2CCN(C(=O)c3ccco3)CC2)nc(-c2ccccc2)c2c1CCCC2 | . | 61 | . | . | . | .
CC1CCCCN1CC(O)COCCC12CC3CC(CC(C3)C1)C2 (stereo unspecified) | . | . | . | . | . | 94
CC(OC(=O)CN1C(=O)NC2(CCCC2)C1=O)C(=O)c1ccccc1 (stereo unspecified) | . | . | / | . | / | /
CC(=O)Nc1nc(-c2ccc3ccccc3c2)cs1 | . | . | / | . | / | /
COc1ccc2[nH]c3c(NCc4ccco4)ncnc3c2c1 | . | . | . | . | . | 51
C/C(=N\NC(=O)c1ccccc1Cl)c1ccccn1 | . | 54.6 | / | . | / | /
CN(C)CCCN(C(=O)c1ccc(Br)s1)c1nc2cc3c(cc2s1)OCO3 | . | . | . | . | . | 75
O=C(CN1C(=O)NC(c2ccc(F)cc2)C1=O)NC1CCCCC1 (stereo unspecified) | . | / | / | . | / | /
O=c1oc2cc(O)c(Cl)cc2c2ccccc12 | . | . | . | . | . | .
COc1ccc(/C=N/Nc2nccnc2Cl)cc1 | . | . | 72 | . | . | .
CC(=O)/C(C#N)=C1\NC(=O)C(Cc2ccccc2C)S1 (stereo unspecified) | . | . | . | . | . | /
COc1cccc(N(C(=O)Cn2nnc(-c3cccs3)n2)C(C(=O)NC(C)C)c2ccc(C)o2)c1 (stereo unspecified) | . | . | 93 | . | . | .
Cc1ccc(Cl)cc1NC(=O)COC(=O)c1ccc(COc2ccc3c(C)cc(=O)oc3c2)cc1 | / | / | . | / | . | 55
c1ccc(CN2CCC(Nc3nc(-c4cccs4)nc4ccccc34)CC2)cc1 | . | . | 75 | . | . | 100
COc1ccc(CN2CCN(CC=C(C)C)C(CCO)C2)cc1Cn1cccn1 (stereo unspecified) | . | . | . | . | . | .
COc1cccc(NC(=S)N(CCCN2CCCC2)Cc2ccco2)c1 | . | . | . | . | . | .
COc1ccc(CCNC(=O)CSc2nnc(CNC(=O)c3cc(OC)c(OC)c(OC)c3)o2)cc1OC | . | . | / | . | / | /
COCCNC(=O)COc1coc(CN2CCN(Cc3ccccc3)CC2)cc1=O | . | . | / | . | / | /
SMILES | CHOP UPR activ | T cruzi inh | CHOP inhibitor | UPR XBP1 act | Dynein transport | L major viab
O=C(CCCOc1ccc(Cl)cc1Cl)Nc1ccncc1 | . | . | . | . | . | 98.6
COc1ccc(N(C(C)=O)S(=O)(=O)c2cccc3cccnc23)cc1 | . | . | . | . | . | 54
Cc1ccc(C(=O)NC(=S)N(C)C2CCCCC2)cc1 | . | . | / | . | / | /
COCCCNC(=O)/C(C#N)=C/c1cccc(NC(=O)c2ccccc2Cl)c1 | . | . | . | . | . | 75
O=C(CSc1oc(-c2cccs2)nc1S(=O)(=O)c1ccccc1)NC1CCCCC1 | . | 60 | . | . | . | 98
C/C(=N\NC(=O)CN(c1ccccc1Br)S(C)(=O)=O)c1cccs1 | . | . | . | . | . | .
O=C1NC(c2ccccc2)=C(c2ccc3ccccc3n2)C(c2ccccc2)N1 (stereo unspecified) | . | . | . | . | . | 85
CC(C)(CN1CCCC1)NS(=O)(=O)c1ccc(Cl)cc1 | . | . | / | . | / | /
Cc1ncc(CO)c(/C=N/NC(=O)c2cc3c(s2)CCCC3)c1O | . | . | . | . | . | 98
Cc1noc(C)c1COc1cccc(C(=O)OC(C)C(=O)Nc2ccc3c(c2)OCO3)c1 (stereo unspecified) | . | . | . | . | . | 59
Cc1cc(Br)ccc1NC(=O)CNC(=O)Cn1ncc(Cl)c(Cl)c1=O | . | . | 105.8 | . | . | .
CCCc1cc(-c2nc(-c3ccc(Br)cc3)cs2)ccn1 | . | . | . | . | . | 60.0
CC(=O)Nc1ccc(-c2nnc(SCc3c(C)cc(C)cc3C)n2C)cc1 | . | . | . | . | . | 76.1
Cc1ccccc1CN(CC(=O)Nc1cccc([N+](=O)[O-])c1)S(=O)(=O)c1ccc(Cl)cc1 | . | . | . | . | . | 99.6
CCCCn1c(/N=C/c2ccccc2NS(=O)(=O)c2ccc(C)cc2)nc2ccccc21 | / | / | . | / | . | 77
NCCCCCc1nnc(SCc2ccc(Cl)cc2Cl)o1 | . | . | . | . | . | 100.3
CCCSc1nc(C)c(C(C)=O)cc1C#N | . | . | 70 | . | . | .
c1csc(-c2csc(-c3cccs3)n2)c1 | . | . | 77 | . | . | .
CC(=O)c1ccc(N2CCN(C(=O)c3cccs3)C(C)C2)c(F)c1 (stereo unspecified) | . | . | / | . | / | /
Cn1cc(S(=O)(=O)NCc2ccc3c(c2)OCO3)c(C(F)(F)F)n1 | . | . | / | . | / | /
CCOC(=O)C1=C(C)Nc2ccccc2N=C1NC(=O)Cc1ccc(OC)cc1 | . | . | . | . | . | .
CC(OC(=O)CN(C)S(=O)(=O)c1ccc(Cl)cc1)C(=O)Nc1ncc(Cl)cc1Cl (stereo unspecified) | . | . | . | . | . | .
Cc1ccc(S(=O)(=O)NCCCN2CCOCC2)c(C)c1 | . | . | . | . | . | 52.4
O=c1c2c([nH]c3ccccc13)CCCC2 | . | . | . | . | . | 55
Cc1ccc(-c2nnc(-c3cccc(Br)c3)o2)cc1 | . | . | . | . | . | .
CCOC(=O)c1cc2c(=O)n3ccccc3nc2n(C(C)C)c1=NC(=O)c1ccncc1 | . | . | . | . | . | 52
